The entries come from a sample that favours hits as a whole.
XBP1 UPR activ = activators of adaptive arm of unfolded protein response (XBP1). 0.33% of 330,000 active. CHO-XBP1 luciferase reporter, IRE1-XBP1 UPR activation, luminescence; percent of tunicamycin response, DMSO as zero. AID 463104. activation, % at 20 µM;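 active = versus positive control, 20 µM dose yields 30% or more activation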;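 note: 100% = tunicamycin at 10 µg/mL and 0% = DMSO only wells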
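Material: IRE1-XBP1 luciferase reporter CHO line / Quantity: one thousand reporter cells per well / Buffer or medium: F12 with 10% serum / Compound: 20 µM single concentration, DMSO 1% / Times: 6 h treatment, 37 °C / Detection: Steady-Glo luciferase glow luminescence, 10 min after reagent addition / Benchmarks: tunicamycin high, DMSO low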
UPR CHOP act = apoptotic UPR (CHOP) activation | CHO-CHOP luciferase reporter, luminescence; percent of tunicamycin response over DMSO baseline | activation, % at 10 µM | 0.34% of 330,000 active | AID 449763;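 active = at 10 µM dose, activation of 40% or more, normalized to positive control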;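 note: 100% = tunicamycin at 10 µg/mL and 0% = DMSO alone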
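Material: CHO-CHOP cells, stable luciferase reporter of PERK-eIF2a-CHOP signalling; quantity: 500 reporter cells seeded per well; buffer or medium: F12 medium containing 10% fetal bovine serum; compound: one dose, 10 µM in 0.5% DMSO; incubation: 6 h compound treatment, 37 °C; measured by: Steady-Glo luciferase luminescence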
hiPSC survival = enhancers of human iPSC single-cell survival | hiPSC single-cell survival, ATPlite luminescence; 100% = ROCK inhibitor wells, 0% = DMSO | survival enhancement, % at 20 µM | 0.044% of 360,000 active | AID 602274; in the data active = survival enhancement above about 18%;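 note: cells exposed to compounds for 16 hours before the ATP read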
H9c2 protect = protects H9c2 cardiomyocytes from peroxide injury | H2O2 injury protection, ATPLite, 2 h | AID 588492 | protection from H2O2 cell death, % at 20 µM | 0.63% of 360,000 active;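 active = compounds giving at least 50% protection of heart cells from peroxide-induced death in the single-dose screen, raw or plate-pattern-corrected value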;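 note: 0% = DMSO wells with peroxide and 100% = DMSO wells without peroxide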
CHOP inhibitor = blocks CHOP induction under ER stress | 3.8% of 220,000 active | AID 2732 | CHO-K1 CHOP-promoter luciferase, tunicamycin-induced, 15-18 h | inhibition, % at 10 µM;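 active = compounds that reduced the stress-induced luciferase reporter signal by more than about 70% of percent inhibition, limit read from the data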;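 note: 0% = tunicamycin plus vehicle and 100% = wells without tunicamycin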
Starred values were filed as active, the others as inactive; . = not tested or not shown.

SMILES	XBP1 UPR activ	UPR CHOP act	hiPSC survival	H9c2 protect	CHOP inhibitor
Cc1cc(C)nc(-n2nc(C)cc2NC(=O)c2cccc(S(=O)(=O)N3CCCCC3)c2)n1	.	.	.	.	106.8*
CC(C)(C)C(=O)C(Cl)C(=O)Nc1ccccc1 (stereo not given)	53.8*	20.8	0.9	-3.4	80.4*
O=C(COc1ccc(-c2ccccc2)cc1)N/N=C/c1cc(O)ccc1Br	-5.4	2.3	0.9	-17.5	81.5*
CCOc1ccc(-c2cc(C(=O)NCc3ccccc3)[nH]n2)c(C)c1	.	.	-3.1	-9.6	.
CSc1ccccc1OCc1cc(C(=O)N2CCC(Oc3cccnc3)CC2)no1	-3.5	0.5	-0.3	-8.8	.
Cc1ccccc1S(=O)(=O)N(C)C[C@H]1OCc2cn(nn2)CCCC(=O)N([C@H](C)CO)C[C@@H]1C	.	.	-1.1	5.0	.
Nc1nc2c(nc(Br)n2C2OC3COP(=O)(O)O[C@@H]3C2O)c(=O)[nH]1 (stereo not given in full)	.	.	.	.	19.4
Cc1cc(C)c2c(N)c(C(=O)Nc3ncc(C)s3)sc2n1	-7.6	-10.2	-6.6	-31.7	96.0*
CCOC(=O)[C@]12CCCC=C1N(Cc1ccco1)C(=O)[C@H](CC(=O)N1CCOCC1)C2	.	.	-0.6	.	.
C=CCC[C@@H](Cc1ccc(F)cc1)C(=O)OCCNC(=O)[C@H](CC=C)CC(=O)NCCO	0.1	0.3	3.7	13.9	.
S=C(NCCCc1ccccc1)Nc1ccc(Cl)cc1	1.9	1.3	-1.3	-16.7	76.7*
Cc1ccc2nc(-c3ccccc3)c(Cc3ccccc3C(F)(F)F)n2c1	.	.	-3.1	-3.7	.
CC(C)n1c(O)c(N=Nc2ccc(Cl)nn2)c2ccccc21	1.1	0.5	3.9	65.1*	15.1
Cc1ccsc1C(=O)OCC(=O)c1cc(C)n(C)c1C	-7.7	-6.6	-3.4	-20.6	.
CCOc1ccc2nc(S(=O)(=O)NC(=O)C3(C)CCN3C(=O)c3cc(C)n(C)n3)sc2c1 (stereo not given)	.	.	0.5	2.3	.
CCC(Oc1ccccc1)C(=O)Nc1ccccc1C(=O)N1CCN(C)CC1 (stereo not given)	-5.4	0.1	-0.4	7.1	.
COc1ccccc1OCC(=O)Nc1cccc(-c2nnc(-c3ccco3)o2)c1	-0.4	0.3	-0.2	64.3*	37.5
COc1ccc(Cl)cc1Nc1nc(NCCO)nc(N2CCCC2)n1	1.6	-1.3	2.2	-9.7	74.1*
COc1ccc(OC)c(NC(=O)c2ccccc2SC)c1	-0.3	0.5	0.3	-0.4	4.3
COCCn1c(C)cc(C2=NNC(=Nc3ccccc3F)SC2)c1C	-5.6	-4.9	-1.2	-9.0	70.0*
CCCCNC(=O)C1(C)CCN1C(=O)c1cccc(OC(F)(F)F)c1 (stereo not given)	.	.	0.6	5.4	.
CCOC(=O)C1CCN(c2cc3c(cc2NC(=O)c2ccc(OC)c(OC)c2)n(C)c(=O)n3C)CC1	-1.2	7.1	0.1	54.5*	.
COc1cc(NC(=O)NCCN2CCN(c3ccc(Cl)cc3)CC2)ccc1C	8.9	-1.7	-2.2	-8.1	84.4*
COc1ccc(NC(=S)NCCC2=CCCCC2)cc1OC	-0.5	2.5	-2.5	-33.3	11.5
COc1ccc(/C=N/NS(=O)(=O)c2ccc(C)cc2)cc1OC(=O)c1ccccc1	0.3	-2.9	-1.9	-0.4	58.8
SMILES	XBP1 UPR activ	UPR CHOP act	hiPSC survival	H9c2 protect	CHOP inhibitor
COc1ccc(NC(=O)c2cccc([N+](=O)[O-])c2)cc1	2.4	0.4	-1.4	-8.0	-6.7
Cc1ccc(NC(=S)NC(=O)c2ccc(-c3ccc(Cl)cc3)o2)c(O)c1	-2.4	0.8	1.6	2.6	11.8
C[C@H](CO)N1C[C@H](C)[C@@H](CN(C)Cc2ccccn2)Oc2ncc(-c3ccccc3)cc2C1=O	.	.	-0.2	6.6	.
CCCNC(=O)C1(C)CCN(C(=O)c2cc(C(C)(C)C)nn2C)C1 (stereo not given)	.	.	-1.7	2.2	.
COc1ccc(Oc2nc3ccccc3nc2C(F)(F)F)cc1	-1.1	0.5	3.6	-6.5	70.4*
Cc1cc(NC(=O)CSc2nnnn2C2CCCC2)no1	1.4	-1.5	-0.6	-6.3	-13.3
Cc1nc(Nc2ccc(Cl)c(Cl)c2)sc1C(/C=C/c1ccc2c(c1)OCO2)=NNc1ccc([N+](=O)[O-])cc1[N+](=O)[O-]	.	.	-0.7	-0.6	.
CCSc1nnc(N)s1	0.4	0.5	8.1	76.3*	15.6
COCCN(CCOC)S(=O)(=O)c1ccc(C(=O)Nc2sc3c(c2C(N)=O)CCCCC3)cc1	19.2	5.7	-1.7	-7.0	82.3*
COc1ccc2cc(C)c(SCC(=O)Nc3cc(C)on3)nc2c1	22.8	12.9	-1.0	-6.6	84.2*
Cc1cc(NC(=O)CCN2C(=O)/C(=C\c3ccccc3Cl)SC2=S)no1	1.0	-1.8	3.5	2.3	80.9*
COc1ccc(-c2[nH]ncc2-c2ccc(Cl)cc2)c(O)c1	-1.1	-1.0	0.6	-6.0	85.7*
CCOC(=O)N1CCN(S(=O)(=O)c2ccc(C(=O)NNc3nc4cc(C)cc(C)c4s3)cc2)CC1	4.5	-0.4	0.4	55.9*	45.2
Cc1ccc(NS(=O)(=O)c2cc([N+](=O)[O-])ccc2NNC(=S)Nc2cc(C)ccc2C)c(C)c1	0.1	5.1	-0.7	-11.6	88.8*
CCc1ccc(Nc2nnc(SCn3nnc4ccccc4c3=O)s2)cc1	-1.1	0.8	3.1	-6.4	82.5*
O=C(N/N=C/c1ccccc1O)C1CC(=O)N(c2ccc(Cl)cc2)C1 (stereo not given)	-1.4	-1.3	0.6	55.1*	.
COc1cc(/C=C(/C#N)C(=O)Nc2ccccc2)c(Br)cc1OCc1ccc(C(=O)O)cc1	-1.1	-0.7	-0.8	-2.5	79.5*
Cc1cc(=O)oc2cc(NC(=O)C3COc4ccccc4O3)ccc12 (stereo not given)	0.5	4.4	-2.0	2.8	88.9*
COc1ccc(Oc2ccc(/C=C/C(=O)c3ccc(O)cc3)cc2[N+](=O)[O-])cc1	4.3	13.0	-2.9	-21.9	86.5*
O=C(Nc1ccncc1)c1c(F)c(F)c(F)c(F)c1F	-2.5	-1.6	44.4*	1.5	.
Cn1cc(-c2csc(C(O)c3ccc(F)cc3)n2)cn1 (stereo not given)	.	.	-1.3	-6.6	.
COc1ccc(Br)cc1[C@H]1[C@H]2C=CC[C@@H](C)[C@@H]2C(=O)N1Cc1ccccc1	-0.3	2.9	1.6	-10.8	75.0*
O=C(C[C@H]1C/C=C\C[C@H](Cc2ccc(F)cc2)C(=O)O[C@@H](c2ccccc2)CNC1=O)N[C@H](CO)Cc1ccccc1	28.2	1.1	3.9	18.2	.
CC(C)[C@@H]1Cc2[nH]c(=S)[nH]c(=O)c2[C@H](CCc2ccccc2)O1	.	.	1.2	.	.
Cc1ccc(C(=O)CN2C(=O)c3ccccc3S2(=O)=O)cc1	-9.3	-9.2	-0.5	-7.4	86.6*
SMILES	XBP1 UPR activ	UPR CHOP act	hiPSC survival	H9c2 protect	CHOP inhibitor
COc1ccc(OC(=O)COc2ccc(C)cc2)cc1	-2.3	-1.7	0.0	2.7	22.3
COc1ccccc1-c1nn2c(=O)cc(C)nc2s1	3.8	4.5	-2.2	0.6	-24.7
COc1ccc(OCC(=O)c2c[nH]c3ccccc23)cc1	-0.3	6.4	-0.9	-16.4	-3.6
COc1cc(/C=C/C(=O)OCC(=O)Nc2oc(C)c3c(C)n[nH]c(=O)c23)ccc1OC(F)F	1.1	-0.4	0.5	3.7	.
C/C(=N\NC(=S)NC1CCCCC1)c1c(F)cccc1F	-0.3	1.9	-0.6	-22.9	80.2*
CCCCNC(=O)c1nc(C2CCN(S(=O)(=O)c3c(F)cccc3F)CC2)oc1-c1ccccc1	.	.	-2.7	0.2	.

Assay outcomes deposited in PubChem BioAssay by several laboratories.
